Laboratory results: ChEMBL document CHEMBL3243929, “Cannabinoids. 2. Synthesis and central nervous system activities of some B-ring homocannabinoid derivatives and related lactones” (1977)
Calls of active or inactive are those of the source. The calls are words filed in the database; no cut-off is given here.

Legend:
[1] = test system: Mus musculus; assay: CNS activity in po dosed mouse assessed as decrease in early exploratory behavior in activity cage; assay type: functional; details: read-out: MED
Summary of the method: (§1)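 Oral dosing in mice, with a 20 mg/kg po screening dose. Active compounds were titrated down to a minimum effective dose. Vehicle controls were given on the same injection-volume basis.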

[2] = test system: Rattus norvegicus; assay: CNS activity in rat assessed as decrease in septal-lesioned-induced hyperactivity at 10 mg/kg, po by septal-lesioned rat test; assay type: functional, organism-based; parameters: dose 10 mg/kg
Summary of the method: (§2)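 Oral dosing in rats in the septal-lesioned and muricidal assays, with a 10 mg/kg po screening dose. Active compounds were titrated down to a minimum effective dose. Vehicle controls were given on the same injection-volume basis.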

[3] = test system: Rattus norvegicus; assay: CNS activity in po dosed rat assessed as increase in latency to kill by muricidal rat test; assay type: functional; details: read-out: MED; summary of the method: as §2
[4] = test system: Rattus norvegicus; assay: CNS activity in rat assessed as increase in latency to kill at 10 mg/kg, po by muricidal rat test; assay type: functional, organism-based; parameters: dose 10 mg/kg; summary of the method: as §2
[5] = test system: Rattus norvegicus; assay: CNS activity in po dosed rat assessed as decrease in septal-lesioned-induced hyperactivity by septal-lesioned rat test; assay type: functional; details: read-out: MED; summary of the method: as §2
[6] = test system: Mus musculus; assay: CNS activity in mouse assessed as decrease in early exploratory behavior in activity cage at 20 mg/kg, po; assay type: functional, organism-based; parameters: dose 20 mg/kg; summary of the method: as §1

CCCCCCC(C)(C)c1cc(O)c2c(c1)OC(C)(C)CC1=C2CC(C)CC1 (centres undefined)
minimal effective dose [1]: 2.5 mg/kg | Activity [2]: inactive | minimal effective dose [3]: 2.5 mg/kg

CCCCCCC(C)(C)c1cc(O)c2c(c1)OCC(C)(C)C1=C2CC(C)CC1 (centres undefined)
minimal effective dose [1]: 20 mg/kg | Activity [2]: inactive | Activity [4]: inactive

CCCCCCC(C)(C)c1cc(O)c2c(c1)OCCC1=C2CC(C)CC1 (centres undefined)
minimal effective dose [1]: 1.25 mg/kg | minimal effective dose [5]: 1.25 mg/kg | minimal effective dose [3]: 1.25 mg/kg

CCCCCc1cc(O)c2c(c1)OC(C)(C)[C@@H]1CCC(C)=C[C@@H]21 [DRONABINOL]
minimal effective dose [1]: 10 mg/kg | Activity [2]: inactive | minimal effective dose [3]: 5 mg/kg

CCCCCCC(C)(C)c1cc(O)c2c(c1)OC(=O)CC1=C2CC(C)CC1 (centres undefined)
minimal effective dose [1]: 5 mg/kg | Activity [2]: inactive | minimal effective dose [3]: 5 mg/kg

CCCCCCC(C)(C)c1cc(O)c2c(c1)OC(C)(C)C1=C2CC(C)CC1 (centres undefined)
minimal effective dose [1]: 0.62 mg/kg | minimal effective dose [5]: 1.25 mg/kg | minimal effective dose [3]: 0.62 mg/kg

CCCCCCC(C)(C)c1cc(O)c2c3c(c(=O)oc2c1)CCC(C)C3 (centres undefined)
Activity [6]: inactive | Activity [2]: inactive | Activity [4]: inactive

CCCCCCC(C)(C)c1cc(O)c2c(c1)OC(=O)C(C)(C)C1=C2CC(C)CC1 (centres undefined)
Activity [6]: inactive | Activity [2]: inactive | Activity [4]: inactive
